{
  "source": "paper PMC2215654",
  "about": "(The Journal of General Physiology, 1984)",
  "key": {"[1]": {"molecular_target": "T1, human erythrocyte anion exchange protein (band 3) (Homo sapiens, UniProt P02730)", "T1 sequence (P02730 1-911)": "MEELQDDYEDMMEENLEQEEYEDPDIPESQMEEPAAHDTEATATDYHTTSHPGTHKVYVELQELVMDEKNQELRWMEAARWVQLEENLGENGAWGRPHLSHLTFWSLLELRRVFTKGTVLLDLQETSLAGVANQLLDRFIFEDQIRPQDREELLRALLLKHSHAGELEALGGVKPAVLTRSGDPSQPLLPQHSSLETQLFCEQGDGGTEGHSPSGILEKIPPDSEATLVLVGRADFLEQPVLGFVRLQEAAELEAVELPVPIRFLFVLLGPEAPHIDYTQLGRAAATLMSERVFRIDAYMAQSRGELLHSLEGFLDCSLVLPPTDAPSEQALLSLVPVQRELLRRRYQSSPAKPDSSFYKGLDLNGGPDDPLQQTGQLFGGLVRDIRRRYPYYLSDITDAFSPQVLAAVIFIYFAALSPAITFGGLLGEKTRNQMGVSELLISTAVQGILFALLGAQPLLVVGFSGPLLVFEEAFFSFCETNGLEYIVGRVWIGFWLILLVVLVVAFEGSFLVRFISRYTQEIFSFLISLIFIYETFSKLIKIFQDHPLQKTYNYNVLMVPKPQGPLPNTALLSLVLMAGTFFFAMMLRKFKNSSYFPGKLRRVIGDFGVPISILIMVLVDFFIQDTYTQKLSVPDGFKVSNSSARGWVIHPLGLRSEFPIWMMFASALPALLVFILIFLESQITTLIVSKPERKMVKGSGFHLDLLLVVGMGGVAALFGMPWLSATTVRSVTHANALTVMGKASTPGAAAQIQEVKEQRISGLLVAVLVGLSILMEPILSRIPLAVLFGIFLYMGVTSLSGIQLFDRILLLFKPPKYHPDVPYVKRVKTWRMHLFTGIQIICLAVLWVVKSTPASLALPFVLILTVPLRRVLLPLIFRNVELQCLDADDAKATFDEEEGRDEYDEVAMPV", "format": "cell-based", "conditions": "Table III mean", "in_short": "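Washed cells in 60K-Hi (pH 7.2) were pretreated 45 min at 37°C, 10% hematocrit, with 2.5 uM (low pH) or 5 uM (high pH) H2DIDS. They were albumin-washed, nystatin-treated (75 ug/ml, 10 min each in 60K-Hi then 60K-Lo, 0°C) and washed into 60K-Lo at pH 7.2 or 9.0. 36Cl efflux with graded H2DIDS and Cl ratios were measured at 0°C in those media. ID50 came from Dixon-plot x-intercepts.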"}, "[2]": {"molecular_target": "T1, human erythrocyte anion exchange protein (band 3)", "assay": "H2DIDS inhibition of chloride exchange in resealed ghosts with Cli < Clo, 0C", "format": "cell-based", "in_short": "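Washed cells were lysed at 0°C in 3.5 mM acetic acid, 4 mM MgSO4, 1 mM EGTA. Tris/KCl/sodium citrate was added for 10 or 60 mM internal Cl; after 10 min at 0°C, ghosts were resealed 45 min at 37°C. They were washed in 60 mM NaCl, 60 mM Na citrate, 5 mM HEPES, 5 mM glucose, MgSO4, pH 7.2. 36Cl efflux with graded H2DIDS was measured at 0°C; ID50 came from Dixon-plot x-intercepts.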"}, "[3]": {"test_system": "red cells (net chloride permeability)", "assay": "Net KCl flux with valinomycin into low chloride medium, 0C", "format": "cell-based, human", "in_short": "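Nystatin-treated high-Cl cells were washed in 150K, then 10K-Hi. Net K+ efflux was measured at 0°C, 0.1% hematocrit, in 10K-Hi with 1.33% ethanol, started by adding graded valinomycin, with or without 10 uM DIDS. K+ was read by flame photometry and taken as net KCl efflux. PK/PCl came from Goldman-equation fits, with PK linear in valinomycin and PK = 0.5 PRb.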"}, "[4]": {"test_system": "red cells (valinomycin-induced Rb+ exchange)", "assay": "86Rb exchange with valinomycin, 0C", "format": "cell-based, human", "in_short": "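Human red cells washed in 150 mM NaCl, 2 mM KCl, 20 mM HEPES pH 7.4, then loaded 17 h at 37°C (50% hematocrit) with ~5 uCi/ml 86Rb in 5 mM adenosine/chloramphenicol buffer. Efflux ran at 0°C, 0.1% hematocrit, in 48 mM NaCl/112 mM KCl/5 mM HEPES pH 7.2 with 1.33% ethanol. Valinomycin was added last, with or without 10 uM DIDS. Timed samples were centrifuged to give the efflux rate constant.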"}},
  "note": "Like-named read-outs stand apart in the source and are kept apart here.",
  "data": [
    {"smiles": "O=S(=O)(O)c1cc(N=C=S)ccc1CCc1ccc(N=C=S)cc1S(=O)(=O)O", "note": "[H2DIDS, 4,4'-diisothiocyano-1,2-diphenylethane-2,2'-disulfonic acid]", "values": [
      {"measurement": "ID50* (no chloride gradient), mean", "setting": "[1]; extracellular Cl 60 mM, intracellular Cl ~60 mM, 0C", "value": 0.24, "unit": "AM"},
      {"measurement": "ID50 (chloride gradient induced by increasing pH), mean", "setting": "[1]; intracellular Cl averaged 14.4 mM, mean Clo/Cli 4.66, 0C", "value": 0.47, "unit": "AM"},
      {"measurement": "ID50/ID50*, mean", "setting": "[1]; mean Clo/Cli 4.66", "value": 2.00},
      {"measurement": "ID50* (no chloride gradient), mean", "setting": "[2]; Table II mean, extracellular Cl 60 mM, intracellular Cl ~60 mM, 0C", "value": 0.15, "unit": "AM"},
      {"measurement": "ID50 (with chloride gradient Clo > Cli), mean", "setting": "[2]; Table II mean, intracellular Cl averaged 27.8 mM, mean Clo/Cli 2.35, 0C", "value": 0.21, "unit": "AM"},
      {"measurement": "ID50/ID50*, mean", "setting": "[2]; Table II mean, mean Clo/Cli 2.35", "value": 1.41},
      {"measurement": "increase in ID50 caused by high pH", "setting": "[2]; pH 9.0 versus pH 7.2, chloride ratio nearly invariant with pH", "value": 30, "unit": "%"}
    ]},
    {"smiles": "O=S(=O)(O)c1cc(N=C=S)ccc1C=Cc1ccc(N=C=S)cc1S(=O)(=O)O", "note": "[DIDS, 4,4'-diisothiocyano-stilbene-2,2'-disulfonic acid]", "values": [
      {"measurement": "plateau net KCl efflux", "setting": "[3]; in the presence of 10 uM DIDS, high valinomycin concentrations", "value": "greatly reduced"},
      {"measurement": "effect on Rb+ exchange", "setting": "[4]; DIDS 10 uM, valinomycin-induced Rb+ exchange", "value": "no significant effect"},
      {"measurement": "PRb", "setting": "[4]; Fig. 7, 10 uM valinomycin with 10 uM DIDS present", "value": 0.09216, "unit": "mmol/kg Hb - min - mM"}
    ]},
    {"smiles": "CC(C)[C@@H]1NC(=O)[C@H](C)OC(=O)[C@@H](C(C)C)NC(=O)[C@@H](C(C)C)OC(=O)[C@H](C(C)C)NC(=O)[C@H](C)OC(=O)[C@@H](C(C)C)NC(=O)[C@@H](C(C)C)OC(=O)[C@H](C(C)C)NC(=O)[C@H](C)OC(=O)[C@@H](C(C)C)NC(=O)[C@@H](C(C)C)OC1=O", "note": "[valinomycin]", "values": [
      {"measurement": "PK/PCl ratio", "setting": "[3]; 10 uM valinomycin, 10K-Hi medium, assuming PK = 0.5 PRb", "value": 33},
      {"measurement": "PK/PCl ratio", "setting": "[3]; valinomycin, other experiments, medium with 150 mM NaCl and 10 mM KCl", "value": "> 20"},
      {"measurement": "PRb", "setting": "[4]; Fig. 7, control cells, 10 uM valinomycin", "value": 0.09134, "unit": "mmol/kg Hb - min - mM"}
    ]}
  ]
}
